Data taken from ChEMBL document CHEMBL4138243, “Synthesis, biological evaluation, and metabolic stability of phenazine derivatives as antibacterial agents” (Eur J Med Chem, 2018).
In brackets after ≈: the same amount, converted by molar mass. Activity calls are given as the source filed them. The calls are words filed in the database; no cut-off is given here.

Key:
Escherichia coli [1] = experiment: Antibacterial activity against Escherichia coli K-12 after 24 hrs by broth microdilution method; format: functional
In short: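 Broth microdilution per ASM Clinical Microbiology Procedures Handbook (3rd ed.); 1 mg/mL DMSO stock serially 2-fold diluted in Mueller Hinton broth with 5% DMSO; inoculum from direct colony suspension at 0.5 McFarland; static incubation 37 °C, 24 h. MIC = lowest concentration without visible growth (eye and OD600). Vancomycin and gentamicin positive controls, medium negative control; triplicate.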

Staphylococcus aureus [2] = experiment: Antibacterial activity against methicillin-resistant Staphylococcus aureus USA300 JE2 after 24 hrs by broth microdilution method; format: functional; conditions: USA300 JE2, 24 h
In short: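 Broth microdilution. Test material taken from a 1 mg/mL DMSO stock and serially diluted 2-fold in Mueller Hinton broth containing 5% DMSO. Wells inoculated with a direct colony suspension at 0.5 McFarland, then incubated statically at 37 °C for 24 h. MIC is the lowest concentration with no growth, read by eye and by OD600. Vancomycin and gentamicin as positive controls. Run in triplicate.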

Staphylococcus aureus [3] = experiment: Antibacterial activity against methicillin-resistant Staphylococcus aureus USA300 JE2 at 10 times MIC after 24 hrs by Kirby Bauer method; format: functional
In short: (§1)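 Mutant-resistance disc assay. Culture grown in Mueller Hinton broth for 4 h, diluted to 1.5 × 10^8 CFU/mL (0.5 McFarland) and spread on Mueller Hinton agar. 6 mm paper discs loaded with compound in DMSO at 10 × MIC. Plates at 37 °C. Inhibition zone diameter read at 24 h. Plates then kept 6 days and checked for colonies growing inside the zone.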

Staphylococcus aureus [4] = experiment: Inhibition of biofilm formation of methicillin-resistant Staphylococcus aureus USA300 JE2 at MIC after 24 hrs by crystal violet staining-based assay relative to control; format: functional
In short: (§2)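 Biofilm formation inhibition. Gelatin-coated wells received 2-fold dilutions in TSB with 0.5% glucose plus cells at 2 × 10^6 CFU/mL from fresh culture. Incubated at 37 °C for 24 h. Wells gently rinsed, stained with 0.1% crystal violet for 10 min, destained in methanol:acetic acid:water 4:1:5 and read at OD540.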

Staphylococcus aureus [5] = experiment: Antibacterial activity against methicillin-resistant Staphylococcus aureus USA300 JE2 at 10 times MIC after 6 days by Kirby Bauer method; format: functional, organism-based; in short: as §1
Staphylococcus aureus [6] = experiment: Induction of membrane damage of methicillin-resistant Staphylococcus aureus USA300 JE2 at 2 times MIC after 18 hrs by transmission electron microscopic method; format: functional, organism-based
In short: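 TEM. […] Cells washed three times in PBS, then fixed in 2% glutaraldehyde with 2% paraformaldehyde in 0.1 M phosphate buffer.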

Staphylococcus aureus [7] = experiment: Induction of biofilm dispersion of methicillin-resistant Staphylococcus aureus USA300 JE2 at 2 times MIC after 24 hrs by crystal violet staining-based assay relative to control; format: functional
In short: (§3)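 Preformed-biofilm dispersion. Gelatin-coated wells seeded with 1 × 10^6 CFU/mL in TSB with 0.5% glucose and grown 24 h at 37 °C. Medium replaced with 2-fold dilutions in fresh TSB with 0.5% glucose, then a further 24 h at 37 °C. Biofilm fixed with methanol, stained with 0.1% crystal violet, dissolved in methanol:acetic acid:water 4:1:5 and read at OD540.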

[8] = Stability in simulated intestinal fluid at pH 6.8 at 1 uM after 2 hrs by LC-MS/MS method; format: ADME; conditions: simulated gi fluid, pH 6.8, 2 h
In short: (§4)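 Stability tested in simulated gastric fluid (pH 1.2), simulated intestinal fluid (pH 6.8) and 50 mM tris buffer (pH 7.4) using literature protocols.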

Galleria mellonella = experiment: Toxicity in Galleria mellonella larvae assessed as decrease in survival at 0.5 times MIC after 96 hrs; format: organism-based; conditions: in vivo
Staphylococcus aureus [9] = experiment: Induction of biofilm dispersion of methicillin-resistant Staphylococcus aureus USA300 JE2 at MIC after 24 hrs by crystal violet staining-based assay relative to control; format: functional; in short: as §3
[10] = Metabolic stability in human liver S9 fraction at 1 uM after 5 to 60 mins by LC-MS/MS method; format: ADME, subcellular; conditions: s9, 1 µM
In short: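 Compounds incubated with human liver S9 fraction, covering phase I and phase II enzymes; depletion followed over incubation time as percent remaining. Mean ± S.D., n = 3.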

Staphylococcus aureus [11] = experiment: Bacteriostatic activity against methicillin-resistant Staphylococcus aureus USA300 JE2 at 3 times MIC after 1 to 24 hrs by time killing assay; format: functional, organism-based
In short: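 Time-kill. Culture grown in Mueller Hinton broth at 37 °C for 6 h, adjusted to about 7.5 × 10^6 CFU/mL and exposed to 3 × MIC at 37 °C. Samples taken at 0, 1, 2, 3, 4, 6 and 24 h, serially diluted 10-fold in 0.9% saline and plated on Mueller Hinton agar for 24 h at 37 °C. Colonies counted and plotted as log CFU/mL. Triplicate.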

[12] = Cytotoxicity against HCEC after 24 hrs by MTT assay; set-up: species or system Homo sapiens
In short: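 HCEC cells grown in HCEC medium at 37 °C in a hypoxia chamber, seeded 6000 cells/well, left 24 h, then exposed 24 h to 200, 100, 50, 25, 12.5, 6.25 or 0 (vehicle) µg/mL. MTT added from a 2 mg/mL stock for 2 h, formazan dissolved in DMSO, absorbance read at 570 nm.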

Escherichia coli [13] = experiment: Induction of membrane damage of Escherichia coli K-12 at 2 times MIC after 18 hrs by transmission electron microscopic method; format: functional, organism-based
Staphylococcus aureus [14] = experiment: Induction of membrane damage of methicillin-resistant Staphylococcus aureus USA300 JE2 at MIC after 18 hrs by propidium iodide staining-based flow cytometric method; format: functional, organism-based
In short: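 Flow cytometry membrane-permeability assay. […] Propidium iodide stock at 1 mg/mL added, held 15–20 min in the dark, then cells washed three times and resuspended in PBS. Controls: PI-stained untreated cells and cells treated with 70% ethanol.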

[15] = Stability in simulated gastric fluid at pH1.2 at 1 uM after 2 hrs by LC-MS/MS method; format: ADME; conditions: simulated gi fluid, pH 1.2, 2 h; in short: as §4
[16] = Stability in tris buffer at pH 7.4 at 1 uM after 2 hrs by LC-MS/MS method; format: physicochemical; conditions: pH 7.4, 2 h; in short: as §4
[17] = Toxicity in Galleria mellonella larvae assessed as survival at 3 ug/ml after 96 hrs relative to control; format: organism-based; conditions: in vivo
Staphylococcus aureus [18] = experiment: Inhibition of biofilm formation of methicillin-resistant Staphylococcus aureus USA300 JE2 at 8 times MIC after 24 hrs by crystal violet staining-based assay relative to control; format: functional; in short: as §2
Staphylococcus aureus [19] = experiment: Induction of biofilm dispersion of methicillin-resistant Staphylococcus aureus USA300 JE2 at 1 to 32 ug/ml after 24 hrs by crystal violet staining-based assay relative to control; format: functional, organism-based; in short: as §3
Staphylococcus aureus [20] = experiment: Antibacterial activity against methicillin-resistant Staphylococcus aureus USA300 JE2 at 10 ug after 24 hrs by Kirby Bauer method; format: functional; conditions: USA300 JE2, 24 h, read-out: DIZ
In short: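 Disc diffusion reference, streptomycin 10 µg. 0.5 McFarland inoculum spread on Mueller Hinton agar with 6 mm discs. Incubated at 37 °C and inhibition zone diameter measured after 24 h.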

Compound | MIC (Escherichia coli [1]; K-12, 24 h) [mg/L] | MIC (Staphylococcus aureus [2]) [mg/L] | further results
O=C(Nc1nnn[nH]1)c1cccc2nc3cccc(Cl)c3nc12 | 128 (≈ 393 µM) | 32 (≈ 98.2 µM) | 
CS(=O)(=O)NC(=O)c1cccc2nc3cccc(F)c3nc12 | 128 (≈ 401 µM) | 64 (≈ 200 µM) | 
CN(C(=O)c1cccc2nc3cccc(Cl)c3nc12)S(C)(=O)=O | 64 (≈ 183 µM) | > 256 | 
COC(=O)c1cccc2nc3c(Cl)ccc(Cl)c3nc12 | 64 (≈ 208 µM) | 128 (≈ 417 µM) | 
CS(=O)(=O)NC(=O)c1cccc2nc3ccccc3nc12 | 128 (≈ 425 µM) | 128 (≈ 425 µM) | 
COc1ccc2nc3c(C(=O)O)cccc3nc2c1 | 64 (≈ 252 µM) | 256 (≈ 1010 µM) | 
COc1ccc(OC)c2nc3c(C(=O)O)cccc3nc12 | 64 (≈ 225 µM) | 64 (≈ 225 µM) | 
N#Cc1cccc2nc3cccc(Cl)c3nc12 | 64 (≈ 267 µM) | > 256 | 
COC(=O)c1cccc2nc3cc(OC)cc(Br)c3nc12 | 128 (≈ 369 µM) | 128 (≈ 369 µM) | 
CS(=O)(=O)NC(=O)c1cccc2nc3c(Cl)ccc(Cl)c3nc12 | 64 (≈ 173 µM) | 16 (≈ 43.2 µM) | diameter of the inhibition zone (DIZ) (Staphylococcus aureus [3]): 19 mm; inhibition (INH) (Staphylococcus aureus [4]): 82%; Activity (Staphylococcus aureus [5]): Active; Activity (Staphylococcus aureus [6]): inactive; Activity (Staphylococcus aureus [7]): 61%; Stability [8]: Stable; Activity (Galleria mellonella): Non-Toxic; Activity (Staphylococcus aureus [9]): 42%; Stability [10]: Stable; Activity (Staphylococcus aureus [11]): Active; IC50 [12]: 208 µM; Activity (Escherichia coli [13]): inactive; Activity (Staphylococcus aureus [14]): inactive; Stability [15]: Stable; Stability [16]: Stable
COC(=O)c1cccc2nc3cccc(OC)c3nc12 | 128 (≈ 477 µM) | 128 (≈ 477 µM) | 
NC(=O)c1cccc2nc3cccc(Cl)c3nc12 | 128 (≈ 497 µM) | > 256 | 
CS(=O)(=O)NC(=O)c1cccc2nc3cccc(Cl)c3nc12 | 128 (≈ 381 µM) | 2 (≈ 5.96 µM) | diameter of the inhibition zone (DIZ) (Staphylococcus aureus [3]): 16 mm; Activity (Staphylococcus aureus [5]): Active; survival at 96 h [17]: 70%; Activity (Staphylococcus aureus [6]): inactive; Stability [8]: Stable; Stability [10]: Stable; inhibition (INH) (Staphylococcus aureus [18]): 90%; Activity (Escherichia coli [13]): inactive; Activity (Staphylococcus aureus [14]): inactive; Stability [15]: Stable; Activity (Staphylococcus aureus [19]): inactive; Stability [16]: Stable
CC(C)(C)[Si](C)(C)ON |  |  | diameter of the inhibition zone (DIZ) (Staphylococcus aureus [3]): 11 mm; Activity (Staphylococcus aureus [5]): Active
O=C(O)c1cccc2nc3c(Cl)ccc(Cl)c3nc12 | 128 (≈ 437 µM) | 64 (≈ 218 µM) | 
COc1ccc(Br)c2nc3c(C(=O)NS(C)(=O)=O)cccc3nc12 | 64 (≈ 156 µM) | 128 (≈ 312 µM) | 
Cc1cccc2nc3cccc(C(=O)NS(C)(=O)=O)c3nc12 | 32 (≈ 101 µM) | 32 (≈ 101 µM) | Activity (Staphylococcus aureus [5]): Active
COc1ccc(Br)c2nc3c(C(=O)NC#N)cccc3nc12 | 32 (≈ 89.6 µM) | 256 (≈ 717 µM) | 
COC(=O)c1cccc2nc3cc(OC)ccc3nc12 | 64 (≈ 239 µM) | 128 (≈ 477 µM) | 
GENTAMICIN |  |  | MIC (Escherichia coli [1]): 0.25 mg/L
O=C(NO)c1cccc2nc3cccc(Cl)c3nc12 | 128 (≈ 468 µM) | 32 (≈ 117 µM) | 
COc1cc(Br)cc2nc3cccc(C(=O)O)c3nc12 | 128 (≈ 384 µM) | 128 (≈ 384 µM) | 
COC(=O)c1cccc2nc3cc(Br)cc(OC)c3nc12 | 128 (≈ 369 µM) | 128 (≈ 369 µM) | 
CN[C@@H]1[C@H](O[C@H]2[C@H](O[C@H]3[C@H](O)[C@@H](O)[C@H](N=C(N)N)[C@@H](O)[C@@H]3N=C(N)N)O[C@@H](C)[C@]2(O)C=O)O[C@@H](CO)[C@H](O)[C@H]1O [STREPTOMYCIN] |  |  | zone of inhibition at 10 µg/disc (Staphylococcus aureus [20]): 18 mm
NC(=O)c1cccc2nc3c(Cl)ccc(Cl)c3nc12 | 32 (≈ 110 µM) | 128 (≈ 438 µM) | 
COc1cc(Br)c2nc3c(C(=O)O)cccc3nc2c1 | 256 (≈ 768 µM) | 64 (≈ 192 µM) | 
COc1ccc(Br)c2nc3c(C(=O)O)cccc3nc12 | 64 (≈ 192 µM) | 128 (≈ 384 µM) | 
N#CNC(=O)c1cccc2nc3cccc(Cl)c3nc12 | 128 (≈ 453 µM) | 128 (≈ 453 µM) | 
CN(C(=O)c1cccc2nc3ccccc3nc12)S(C)(=O)=O | 128 (≈ 406 µM) | 256 (≈ 812 µM) | 
N#CNC(=O)c1cccc2nc3cccc(F)c3nc12 | 128 (≈ 481 µM) | 128 (≈ 481 µM) | 
